Laboratory results published in ChEMBL document CHEMBL1932924, “Design, synthesis, and biological evaluation of 4-phenylpyrrole derivatives as novel androgen receptor antagonists” (Bioorg Med Chem, 2012).
In brackets after ≈: the same amount, converted by molar mass.

Assays:
Androgen receptor [1] = molecular target: T1, Androgen receptor (Homo sapiens, UniProt P10275, T878A); assay: Displacement of [17-alpha-methyl-3H]-mibolerone from human androgen receptor T877A mutant expressed in HEK293 derived FreeStyle293F cells after 3 hrs; format: cell-based
T1 sequence (P10275 whole entry T878A): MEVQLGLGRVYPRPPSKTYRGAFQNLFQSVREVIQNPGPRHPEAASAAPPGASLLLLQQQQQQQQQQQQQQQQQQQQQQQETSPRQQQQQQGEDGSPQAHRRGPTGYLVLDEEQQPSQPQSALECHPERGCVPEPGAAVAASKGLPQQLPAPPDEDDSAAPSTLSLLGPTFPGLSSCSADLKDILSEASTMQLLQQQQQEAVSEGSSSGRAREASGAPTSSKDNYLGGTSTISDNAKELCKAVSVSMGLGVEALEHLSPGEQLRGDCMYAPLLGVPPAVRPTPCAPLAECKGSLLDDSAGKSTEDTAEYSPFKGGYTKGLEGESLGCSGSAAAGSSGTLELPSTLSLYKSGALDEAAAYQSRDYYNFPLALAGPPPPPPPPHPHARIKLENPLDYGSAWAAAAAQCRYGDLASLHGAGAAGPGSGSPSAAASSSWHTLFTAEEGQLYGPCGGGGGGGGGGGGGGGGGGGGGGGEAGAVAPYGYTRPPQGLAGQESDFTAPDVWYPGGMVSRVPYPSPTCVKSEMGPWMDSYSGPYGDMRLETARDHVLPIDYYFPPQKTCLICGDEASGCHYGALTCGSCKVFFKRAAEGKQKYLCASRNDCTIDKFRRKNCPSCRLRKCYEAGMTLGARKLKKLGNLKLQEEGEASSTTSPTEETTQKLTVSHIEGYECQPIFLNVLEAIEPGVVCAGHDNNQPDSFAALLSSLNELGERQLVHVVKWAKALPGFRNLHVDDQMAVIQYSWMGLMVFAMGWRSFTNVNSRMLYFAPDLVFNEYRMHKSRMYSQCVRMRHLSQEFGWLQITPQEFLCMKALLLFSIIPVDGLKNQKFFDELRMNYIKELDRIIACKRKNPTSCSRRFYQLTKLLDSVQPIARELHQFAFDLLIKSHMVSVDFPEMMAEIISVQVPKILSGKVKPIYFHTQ

Androgen receptor [2] = molecular target: T2, Androgen receptor (Homo sapiens, UniProt P10275, W742C); assay: Agonist activity at human androgen receptor W741C mutant expressed in COS7 cells assessed as luciferase activity after 24 hrs by reporter gene assay; format: functional, cell-based, COS-7
T2 sequence (P10275 whole entry W742C): as the sequence (P10275 whole entry T878A) above, with W742C, A878T counted along it

Androgen receptor [3] = molecular target: T1, Androgen receptor; assay: Antagonist activity at human androgen receptor T877A mutant expressed in COS7 cells assessed as inhibition of DHT-induced luciferase activity after 24 hrs by reporter gene assay; format: functional, cell-based, COS-7
Androgen receptor [4] = molecular target: T3, Androgen receptor (Homo sapiens, UniProt P10275); assay: Agonist activity at human androgen receptor expressed in COS7 cells assessed as luciferase activity after 24 hrs by reporter gene assay; format: functional, cell-based, COS-7
T3 sequence (P10275 whole entry): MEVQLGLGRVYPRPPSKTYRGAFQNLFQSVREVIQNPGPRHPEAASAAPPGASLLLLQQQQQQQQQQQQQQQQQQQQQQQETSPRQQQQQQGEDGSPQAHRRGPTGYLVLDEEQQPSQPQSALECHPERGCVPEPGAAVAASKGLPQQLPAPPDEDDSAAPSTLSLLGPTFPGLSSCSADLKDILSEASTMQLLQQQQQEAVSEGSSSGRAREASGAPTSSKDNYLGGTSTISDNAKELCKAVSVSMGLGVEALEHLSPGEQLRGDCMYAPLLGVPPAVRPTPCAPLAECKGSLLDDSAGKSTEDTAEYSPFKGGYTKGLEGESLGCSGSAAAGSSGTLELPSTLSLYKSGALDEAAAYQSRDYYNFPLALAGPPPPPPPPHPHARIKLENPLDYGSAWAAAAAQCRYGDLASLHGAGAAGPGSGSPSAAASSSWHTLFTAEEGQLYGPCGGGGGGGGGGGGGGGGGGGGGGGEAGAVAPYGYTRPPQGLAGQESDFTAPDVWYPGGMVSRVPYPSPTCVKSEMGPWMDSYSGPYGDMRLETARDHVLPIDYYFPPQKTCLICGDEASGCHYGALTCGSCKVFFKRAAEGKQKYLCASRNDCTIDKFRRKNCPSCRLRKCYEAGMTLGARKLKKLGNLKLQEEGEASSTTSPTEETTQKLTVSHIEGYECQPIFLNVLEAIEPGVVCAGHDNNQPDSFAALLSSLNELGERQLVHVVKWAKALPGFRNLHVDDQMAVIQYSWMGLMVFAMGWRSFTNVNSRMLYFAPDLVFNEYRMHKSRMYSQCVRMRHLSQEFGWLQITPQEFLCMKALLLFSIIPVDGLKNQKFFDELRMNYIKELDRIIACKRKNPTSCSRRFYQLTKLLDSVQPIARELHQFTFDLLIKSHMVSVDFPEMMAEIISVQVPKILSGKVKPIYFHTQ

Androgen receptor [5] = molecular target: T2, Androgen receptor; assay: Antagonist activity at human androgen receptor W741C mutant expressed in COS7 cells assessed as inhibition of DHT-induced luciferase activity after 24 hrs by reporter gene assay; format: functional, cell-based, COS-7
Androgen receptor [6] = molecular target: T3, Androgen receptor; assay: Displacement of [17-alpha-methyl-3H]-mibolerone from human androgen receptor expressed in HEK293 derived FreeStyle293F cells after 3 hrs; format: cell-based
Androgen receptor [7] = molecular target: T3, Androgen receptor; assay: Antagonist activity at human androgen receptor expressed in COS7 cells assessed as inhibition of DHT-induced luciferase activity after 24 hrs by reporter gene assay; format: functional, cell-based, COS-7
Androgen receptor [8] = molecular target: T1, Androgen receptor; assay: Agonist activity at human androgen receptor T877A mutant expressed in COS7 cells assessed as luciferase activity after 24 hrs by reporter gene assay; format: functional, cell-based, COS-7
[9] = Solubility in aqueous buffer solution at pH 6.8; format: physicochemical
In short: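 DMSO stock added to aqueous buffer at pH 6.8 and incubated. Precipitate removed by filtration; filtrate concentration measured by HPLC.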

SMILES | IC50 (Androgen receptor [1]) [nM] | EC50 (Androgen receptor [2]) [nM] | IC50 (Androgen receptor [3]) [nM] | EC50 (Androgen receptor [4]) [nM] | IC50 (Androgen receptor [5]) [nM] | IC50 (Androgen receptor [6]) [nM] | IC50 (Androgen receptor [7]) [nM] | EC50 (Androgen receptor [8]) [nM] | solubility [9] [µg/mL]
CCOC(=O)c1c(C)[nH]c(C)c1-c1ccc([N+](=O)[O-])cc1 | 34 | > 10000 | 340 | > 10000 | 4200 | 22 | 240 | > 10000 | 
COC(=O)c1c(-c2ccccc2)c(C)n(Cc2ccccc2)c1C | 65 | > 10000 | 1300 | > 10000 | 3700 | 130 | 2600 | > 10000 | 
CCOC(=O)c1c(-c2ccc([N+](=O)[O-])cc2)c(C)n(Cc2ccccc2)c1C | 5.2 | > 10000 | 160 | > 10000 | 3200 | 5.5 | 340 | > 10000 | 
Cc1cc(-c2ccc([N+](=O)[O-])cc2)c(C)n1Cc1ccccc1 | 2.2 | > 10000 | 210 | > 10000 | 3100 | 6.7 | 490 | > 10000 | 
Cc1c(C#N)c(-c2ccc(C#N)cc2)c(C)n1Cc1cccnc1 | 23 | 3600 | 190 | 2200 | 180 | 3.4 | 65 | > 10000 | 5.1 (≈ 16.3 µM)
Cc1c(C(=O)O)c(-c2ccc([N+](=O)[O-])cc2)c(C)n1Cc1ccccc1 | 190 | > 10000 | 6500 | > 10000 | > 10000 | 620 | 8700 | > 10000 | 
CCOC(=O)c1c(-c2ccc([N+](=O)[O-])cc2)c(C)n(CCc2ccccc2)c1C | 52 | > 10000 | 970 | > 10000 | > 10000 | 150 | 4100 | > 10000 | 
CC(=O)c1c(-c2ccc([N+](=O)[O-])cc2)c(C)n(Cc2ccccc2)c1C | 130 | > 10000 | 900 | > 10000 | 6500 | 390 | 4600 | > 10000 | 
Cc1c(CO)c(-c2ccc([N+](=O)[O-])cc2)c(C)n1Cc1ccccc1 | 92 | > 10000 | 660 | > 10000 | > 10000 | 300 | 3800 | > 10000 | 
Cc1c(-c2ccc(C#N)cc2)c(C#N)cn1Cc1cnc(Cl)c(CO)c1 | 1100 | > 10000 | 810 | > 10000 | 1400 | 490 | 320 | > 10000 | 
CCOC(=O)c1c(-c2ccc([N+](=O)[O-])cc2)c(C)n(CC2CCCCC2)c1C | 350 | > 10000 | 3700 | > 10000 | 7200 | 310 | 3800 | > 10000 | 
CCOC(=O)c1c(-c2ccc([N+](=O)[O-])cc2)c(C)n(S(=O)(=O)c2ccccc2)c1C | 62 | > 10000 | 4700 | > 10000 | > 10000 | 130 | 4700 | > 10000 | 
COC(=O)c1c(-c2ccc(C#N)c(C(F)(F)F)c2)c(C)n(Cc2ccccc2)c1C | 4.7 | > 10000 | 690 | > 10000 | 3300 | 3.9 | 320 | 5400 | 
Cc1c(C#N)c(-c2ccc(C#N)cc2)c(C)n1Cc1ccccc1 | 3 | > 10000 | 41 | > 10000 | 380 | 1.4 | 40 | > 10000 | 0.35 (≈ 1.12 µM)
COC(=O)c1c(-c2ccc(C#N)cc2)c(C)n(Cc2ccccc2)c1C | 23 | > 10000 | 120 | > 10000 | 710 | 27 | 270 | > 10000 | 
COC(=O)c1c(-c2ccc([N+](=O)[O-])cc2)c(C)n(Cc2ccccc2)c1C | 3.8 | > 10000 | 150 | > 10000 | 740 | 5 | 300 | > 10000 | 
Cc1c(C#N)c(-c2ccc(C#N)cc2)c(C)n1Cc1ccc(Cl)nc1 | 24 | > 10000 | 100 | > 10000 | 910 | 9 | 45 | > 10000 | 0.83 (≈ 2.39 µM)
CCOC(=O)c1c(-c2ccc([N+](=O)[O-])cc2)c(C)n(C(=O)c2ccccc2)c1C | 85 | > 10000 | 1500 | > 10000 | 7700 | 150 | 2400 | > 10000 | 
CCOC(=O)c1c(-c2ccc([N+](=O)[O-])cc2)c(C)n(-c2ccccc2)c1C | 220 | > 10000 | 2100 | > 10000 | > 10000 | 550 | 4300 | > 10000 | 
Cc1c(C#N)c(-c2ccc(C#N)cc2)cn1Cc1cnc(Cl)c(CO)c1 | 160 | > 10000 | 910 | > 10000 | 760 | 78 | 170 | > 10000 | 
Cc1c(C#N)c(-c2ccc(C#N)cc2)c(C)n1Cc1cncc(CO)c1 | 150 | > 10000 | 440 | > 10000 | 600 | 14 | 100 | > 10000 | 3.5 (≈ 10.2 µM)
CCOC(=O)c1c(-c2ccc([N+](=O)[O-])cc2)c(C)n(C)c1C | 30 | > 10000 | 210 | > 10000 | 6200 | 47 | 500 | > 10000 | 
